In PubChem BioAssay:
Unmarked numbers belong to inactive results. Inconclusive results are not listed. Active and inactive are the calls of the source.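 Rule for the calls, unless noted: active = inhibition over a set limit, the all-compound mean plus 3 SD, in both replicate runs; inconclusive = over that limit in just one replicate run; inactive = at or under that limit in both runs.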

Assays:
[1] = OD615 S. cerevisiae growth inhibition, permissive medium, pilot counter-assay, permissive growth control for S. cerevisiae lifespan shortening project (AID 705;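 active = growth inhibition above 25% in both replicates, a cutoff set 3 SD above the mean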); settings: OD615, 24 h, at 10 µM, hits give high values
Summary of the method: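 Timing: 24 h exposure, 30 °C / Material: Saccharomyces cerevisiae strain carrying genetically modified DeaD replicative-lifespan system / Signal: OD at 615 nm / Compound: 10 µM single dose, 0.25% DMSO / Medium: SC raffinose/galactose permissive medium / Evaluation: reduction in yeast growth (OD615)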

[2] = Restrictive medium S. cerevisiae growth inhibition, OD615, pilot screen of yeast lifespan reduction project, restrictive growth control (AID 706;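 active = growth inhibition above a set limit, 3 SD over mean compound inhibition, in both replicates, cut at about 43% in these data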;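 note: modified DeaD lifespan yeast strain shifted to restrictive glucose medium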); settings: OD615, 48 h, at 10 µM, hits give high values
Summary of the method: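 System: Engineered S. cerevisiae DeaD strain | Detection: OD615 | Buffer or medium: CSMM-D glucose medium | Doses: 10 µM compound, 0.25% DMSO | Timing: 4 h pre-growth plus 48 h compound exposure, 30 °C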

[3] = viability gain of MRP-1-high H69AR cells under doxorubicin, pilot screen, MRP-1 activator project, CellTiter-Glo, duplicate (AID 807;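 active = viability increase at or above a cutoff of the median across tested compounds plus 3 SD, cut at about 8.5% in these data, passing the limit was not always enough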;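 note: compound pretreatment 18-22 h then 72 h combined with doxorubicin; 0% = doxorubicin alone and 100% = vehicle without doxorubicin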); settings: H69AR viability with doxorubicin, CellTiter-Glo luminescence; at 10 µM; hits give high values
[4] = growth suppression of beta-catenin knockout HCT116, pilot screen, human colon tumor cells (AID 823;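 active = cell viability at or below a set limit in both duplicate runs, the limit being the all-compound median minus 4 SD, cut at about 23% in these data, passing the limit was not always enough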;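 note: 0% = wells killed by 20 µM Hyamine and 100% = untreated DMSO cell wells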); settings: CellTiter-Glo, 60 h, at 10 µM, hits give low values
[5] = growth suppression of PTEN-deleted HCT116, pilot screen, cell-based, HCT116 clonal line, CellTiter-Glo (AID 824;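 active = viability at or below 27.92% in each of two runs, the all-compound median minus 4 SD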;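 note: 0% = 20 µM Hyamine control and 100% = vehicle cell control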); settings: 60 h, at 10 µM, hits give low values
[6] = inhibitors of the yeast RAM network, pilot screen, dse1pr::URA3 reporter, 5-FOA selection (AID 869);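 note: 0% = DMSO wells with no growth and 100% = 10 µM 1-NA-PP1 with full growth; RAM network block rescues cells from 5-FOA so hits raise OD615 growth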; settings: S. cerevisiae dse1pr::URA3 5-FOA growth, OD615, 2 d; at 10 µM; hits give high values; strain carries analog-sensitive mutant Cbk1 kinase
[7] = RAM signaling pathway blockade in yeast – S. cerevisiae, Pdr1DBD-CYC8 efflux-inhibited sensitized strain, primary screen (AID 1298;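 active = RAM network inhibition above 8.4% in each of two replicates, 3 SD over the compound average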;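 note: 0% = DMSO untreated cells without growth and 100% = 10 µM 1-NA-PP1 full growth; higher means more yeast growth rescued from 5-FOA killing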); settings: S. cerevisiae cbk1-as DSE1-URA3 strain, 5-FOA growth OD615, 2 d; at 50 µM; hits give high values

SMILES	growth inhibition [1]	growth inhibition [2]	viability increase [3]	viability [4]	viability [5]	inhibition [6]	RAM network inhibition [7]
CCOC(=O)C1Cn2c(nc3c(c2=O)C(C)(C)Cc2ccccc2-3)S1 (stereo unspecified)	-1.77%	2.82%	0.36%	90.2%	88.5%	3.48%	8.31%
CN1C(=O)c2cccc(NC(=O)C3CCCCC3)c2C1=O	-7.12%	6.03%	-1.21%	107%	93%	0.445%	-0.16%
CCOc1ccccc1CNC(=O)c1cc2occc2n1C	1.53%	5.16%	1.21%	95.2%	87.4%	1.74%	3.98%
CCCC(=O)Nc1nc2c(OC)ccc(OC)c2s1	-7.39%	-5.13%	-3.01%	93.5%	90.3%	2.33%	3.64%
CCOC(=O)c1nnn(-c2nonc2N)c1COc1ccccc1	-15.7%	-5.9%	-2.43%	89.5%	87.4%	0.05%	3.66%
CC(NC(=O)Cn1cc2c(n1)CCCCC2)c1ccccc1 (stereo unspecified)	-0.875%	2.88%	3.53%	101%	100%	-0.32%	0.87%
Cc1cc(C)nc(SCCn2c(N3CCC(C)CC3)nc3c2c(=O)n(C)c(=O)n3C)n1	-3.83%	0.625%	1.09%	99.9%	97.3%	1.71%	1.91%
CC1Cc2ccccc2N1C(=O)Cn1cnc2ccccc2c1=O (stereo unspecified)	3.42%	-17.3%	0.12%	99.4%	93.3%	-0.455%	-0.47%
CC(=O)c1cccc(NC(=O)CN(c2ccc(F)cc2)S(C)(=O)=O)c1	-13%	-15.2%	-3.2%	98.2%	98.7%	0.845%	5.96%
CCOC(=O)c1ccc(Nc2cc(C)nc(-c3ccccc3O)n2)cc1	-6.03%	-3.53%	1.42%	78.5%	75.8%	-0.345%	1.54%
O=C(NCCN1C(=O)C2C3C=CC(C3)C2C1=O)Nc1cccnc1 (stereo unspecified)	-0.65%	-7.67%	-1.57%	96.7%	99.7%	0.445%	1.17%
Cn1c(=O)oc2cc(S(=O)(=O)Nc3cccc(F)c3)ccc21	-14.2%	-2.1%	-0.69%	94.3%	89.5%	2.04%	5.85%
Cc1ccc(NC2=CC(=O)CC(c3ccco3)C2)c(N)c1 (stereo unspecified)	-4.58%	5.45%	-4.41%	81.2%	86.5%	0.07%	2.43%
CCOC(=O)C1CCCN(C(=O)C2CCN(c3nnc(-n4cccc4)s3)CC2)C1 (stereo unspecified)	5.27%	2.6%	-2.17%	98.5%	90.8%	1.1%	2.55%
CC(C)c1nc(SCC(=O)Nc2ccc3c(c2)OCCO3)c2c(=O)n(C)c(=O)n(C)c2n1	0.9%	4.21%	-2.28%	85.4%	84.4%	3.59%	5.72%
CN(Cc1ccccc1)C(=O)CCn1c(=O)oc2ccccc21	2.31%	-0.265%	-1.33%	101%	99.2%	1.41%	1.99%
Cn1c(=O)oc2cc(S(=O)(=O)N3CCCC(C(=O)N4CC=C(c5ccccc5)CC4)C3)ccc21 (stereo unspecified)	-10.7%	8.07%	-1.04%	80.9%	82.1%	1.17%	4.97%

SMILES	growth inhibition [1]	growth inhibition [2]	viability increase [3]	viability [4]	viability [5]	inhibition [6]	RAM network inhibition [7]
Nc1cc(-c2cccc(F)c2)nn1S(=O)(=O)c1cccc2nsnc12	-5.94%	-7.52%	-2.16%	68.5%	65.7%	2.71%	0.98%
Cn1c(=O)oc2cc(S(=O)(=O)NCCN3CCc4ccccc4C3)ccc21	-14.3%	-10.7%	-3.63%	98.5%	89.9%	1.6%	0.61%
Cc1cc(/C=N/n2cnnc2)c(C)n1-c1ccc(OCc2ccc(F)cc2)cc1	-2.2%	32.3%	-5.79%	10.2% (active)	11.8% (active)	1.71%	8.48%
Cc1cc(Nc2ccc(F)cc2Cl)n2ncnc2n1	-7.73%	2.61%	-2.45%	103%	95.1%	-0.7%	1.89%
CC(C)c1ccccc1NC(=O)CCCC(=O)O	-2.18%	-0.2%	-0.29%	96.9%	102%	0.36%	2.42%
Cc1cc(Nc2ccc(F)cc2Cl)n2nc(C)nc2n1	-9.76%	-13%	-0.59%	109%	99.6%	1.51%	2.31%
Cc1cc(C)n(CC(O)Cn2c3ccccc3c3ccccc32)c(=O)n1 (stereo unspecified)	-7.41%	-12.9%	-2.44%	90%	91.5%	1.3%	5.3%
Cn1c(NC(=O)c2ccccc2)cc(=O)n(C)c1=O	-19%	-9.99%	-1.36%	100%	93.8%	1.12%	1.26%
CCOc1cc(-c2nc(-c3ccncc3)no2)cc(OCC)c1OCC	-5.04%	-6.19%	-5.6%	60.1%	65%	1.08%	5.16%
CN(CC1CCCO1)S(=O)(=O)c1ccc(C(=O)Nc2nc(-c3ccccn3)cs2)cc1 (stereo unspecified)	-14.2%	-14.7%	-5.46%	18.5% (active)	23.1% (active)	2.57%	2.63%
O=C(NCC1CCCO1)c1ccc2c(c1)C(=O)N(C1CCCCC1)C2=O (stereo unspecified)	-10.7%	-6.06%	1.19%	100%	91.5%	3.77%	3.57%
O=C(Cn1cc2c(n1)CCCCC2)NCc1cccs1	0.86%	0.58%	-1.84%	100%	87.7%	0.935%	1.69%
CC1(C)CC(=O)C(C=NC2CCCCC2)=C(O)C1	0.43%	-1.72%	-1.23%	98.7%	94.8%	1.33%	-1.28%
Cc1cc(N2CCOCC2)nc2cc(O)ccc12	-10.3%	-15.5%	-1.02%	97.4%	87.6%	1.31%	5.97%
CCC(C)NC(=O)CN(c1ccc2c(c1)OCO2)S(=O)(=O)c1c(C)n[nH]c1C (stereo unspecified)	-12.1%	-7.16%	-1.79%	107%	99.4%	1.34%	2.93%
Cn1c(Cn2c(=O)sc3ccccc32)nnc1SCC(=O)NCc1ccc2c(c1)OCO2	-5.55%	-2.44%	0.11%	103%	101%	1.07%	4.41%
